In brackets after ≈: the same amount, converted by molar mass. Activity calls are given as the source filed them. The rule behind the calls is not given here.
What was measured:
[1] = Genotoxicity in Salmonella typhimurium TA100 at 30 uM in presence of rat liver S9 fraction by Ames test; format: toxicity, subcellular; settings: salmonella enterica subsp. enterica serovar typhimurium, s9, 30 µM
In short: (§1)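 Microplate fluctuation Ames reverse-mutation test following kit instructions; TA98 detects frameshift and TA100 base-exchange mutations. Compound at 30 µM final with Aroclor-1254-induced rat liver S9 plus cofactors.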

[2] = Genotoxicity in Salmonella typhimurium TA98 at 30 uM in presence of rat liver S9 fraction by Ames test; format: toxicity, subcellular; settings: salmonella enterica subsp. enterica serovar typhimurium, s9, 30 µM; in short: as §1
[3] = test system: Mycobacterium tuberculosis; assay: Antimycobacterial activity against Mycobacterium tuberculosis H37Rv CNCTC My 331/88 after 14 days; format: functional; settings: H37Rv CNCTC My 331/88, 336 h
In short: (§2)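 M. tuberculosis strains (H37Rv and clinical MDR/XDR isolates) tested by microdilution in Šula's semisynthetic medium. Compounds were dissolved in DMSO and tested at 32 to 0.03 µM in twofold steps. Inoculum was a 1.0 McFarland suspension diluted 10-3. Plates were incubated at 37 °C and read at 14 and 21 days.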

[4] = test system: Mycobacterium tuberculosis; assay: Antimycobacterial activity against Mycobacterium tuberculosis H37Rv CNCTC My 331/88 after 21 days; format: functional; settings: H37Rv CNCTC My 331/88, 504 h; in short: as §2
[5] = test system: Mycobacterium avium; assay: Antimycobacterial activity against Mycobacterium avium CNCTC My 330/88 after 14 days; format: functional; settings: CNCTC My 330/88, 336 h
In short: (§3)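 M. avium was tested by microdilution in Šula's semisynthetic medium, with compounds dissolved in DMSO and serially diluted from 1000 down to 1. Inoculum was a 1.0 McFarland suspension diluted 10-5. Plates were incubated at 37 °C and read at 14 and 21 days. […] Isoniazid and rifampicin served as standards.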

[6] = test system: Mycobacterium avium; assay: Antimycobacterial activity against Mycobacterium avium CNCTC My 330/88 after 21 days; format: functional; settings: CNCTC My 330/88, 504 h; in short: as §3
[7] = test system: Mycobacterium kansasii; assay: Antimycobacterial activity against Mycobacterium kansasii CNCTC My 235/80 after 7 days; format: functional; settings: CNCTC My 235/80, 168 h
In short: (§4)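 Microdilution in Šula's semisynthetic medium; compounds in DMSO at 32–0.03 µM. Inoculum from 1.0 McFarland suspension diluted 10-4. […] Isoniazid and rifampicin as reference drugs.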

[8] = test system: Mycobacterium kansasii; assay: Antimycobacterial activity against Mycobacterium kansasii CNCTC My 235/80 after 14 days; format: functional; settings: CNCTC My 235/80, 336 h; in short: as §4
[9] = test system: Mycobacterium kansasii; assay: Antimycobacterial activity against Mycobacterium kansasii CNCTC My 235/80 after 21 days; format: functional; settings: CNCTC My 235/80, 504 h; in short: as §4
[10] = test system: Mycobacterium kansasii; assay: Antimycobacterial activity against Mycobacterium kansasii 6509/96 after 7 days; format: functional; settings: 6509/96, 168 h; in short: as §4
[11] = test system: Mycobacterium kansasii; assay: Antimycobacterial activity against Mycobacterium kansasii 6509/96 after 14 days; format: functional; settings: 6509/96, 336 h; in short: as §4
[12] = test system: Mycobacterium kansasii; assay: Antimycobacterial activity against Mycobacterium kansasii 6509/96 after 21 days; format: functional; settings: 6509/96, 504 h; in short: as §4
[13] = test system: Mycobacterium tuberculosis; assay: Antimycobacterial activity against XDR Mycobacterium tuberculosis Praha 131 after 14 days; format: functional; settings: Praha 131, 336 h; in short: as §2
[14] = test system: Mycobacterium tuberculosis; assay: Antimycobacterial activity against XDR Mycobacterium tuberculosis Praha 131 after 21 days; format: functional; settings: Praha 131, 504 h; in short: as §2
[15] = test system: HepG2; assay: Cytotoxicity against human HepG2 cells assessed as reduction in cell viability after 48 hrs by CellTiter 96 aqueous one solution assay; format: cell-based; settings: HepG2, 48 h
[16] = Cytotoxicity against human HepG2 cells assessed as cell viability at 30 uM after 48 hrs by CellTiter 96 aqueous one solution assay relative to control; format: cell-based; settings: read-out: Activity
In short: (§5)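 HepG2 (DMEM, 10% FBS, 1 mM pyruvate) or A431 (DMEM, 10% FBS) seeded 10,000 cells/well, 24 h at 37 °C, 5% CO2, then 30 µM compound for 48 h. MTS reagent 60 min, absorbance 490 nm, background subtracted; 0.1% DMSO vehicle = 100%, 10% SDS = 0% viability.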

[17] = test system: A-431; assay: Cytotoxicity against human A431 cells assessed as reduction in cell viability after 48 hrs by CellTiter 96 aqueous one solution assay; format: cell-based; settings: A-431, 48 h
[18] = Cytotoxicity against human A431 cells assessed as cell viability at 30 uM after 48 hrs by CellTiter 96 aqueous one solution assay relative to control; format: cell-based, A-431; settings: read-out: Activity; in short: as §5
[19] = test system: Staphylococcus aureus; assay: Antibacterial activity against Staphylococcus aureus subsp. aureus ATCC 29213 CCM 4223 at highest concentration measured after 24 to 48 hrs by alamar blue dye based broth microdilution assay; format: functional, organism-based
[20] = test system: Staphylococcus aureus; assay: Antibacterial activity against methicillin-resistant Staphylococcus aureus subsp. aureus ATCC 43300 CCM 4750 at highest concentration measured after 24 to 48 hrs by alamar blue dye based broth microdilution assay; format: functional, organism-based
[21] = test system: Staphylococcus epidermidis; assay: Antibacterial activity against Staphylococcus epidermidis at highest concentration measured after 24 to 48 hrs by alamar blue dye based broth microdilution assay; format: functional, organism-based
[22] = test system: Enterococcus faecalis; assay: Antibacterial activity against Enterococcus faecalis ATCC 29212 CCM 4224 at highest concentration measured after 24 to 48 hrs by alamar blue dye based broth microdilution assay; format: functional, organism-based
[23] = test system: Escherichia coli; assay: Antibacterial activity against Escherichia coli ATCC 25922 CCM 3954 at highest concentration measured after 24 to 48 hrs by alamar blue dye based broth microdilution assay; format: functional, organism-based
[24] = test system: Klebsiella pneumoniae; assay: Antibacterial activity against Klebsiella pneumoniae at highest concentration measured after 24 to 48 hrs by alamar blue dye based broth microdilution assay; format: functional, organism-based
[25] = test system: Serratia marcescens; assay: Antibacterial activity against Serratia marcescens at highest concentration measured after 24 to 48 hrs by alamar blue dye based broth microdilution assay; format: functional, organism-based
[26] = test system: Pseudomonas aeruginosa; assay: Antibacterial activity against Pseudomonas aeruginosa ATCC 27853 CCM 3955 at highest concentration measured after 24 to 48 hrs by alamar blue dye based broth microdilution assay; format: functional, organism-based
[27] = test system: Candida albicans; assay: Antifungal activity against Candida albicans ATCC 24433 CCM 8320 at highest concentration measured after 24 to 48 hrs by alamar blue dye based broth microdilution assay; format: functional, organism-based
[28] = test system: Pichia kudriavzevii; assay: Antifungal activity against Candida krusei ATCC 6258 CCM8271 at highest concentration measured after 24 to 48 hrs by alamar blue dye based broth microdilution assay; format: functional, organism-based
[29] = test system: Candida parapsilosis; assay: Antifungal activity against Candida parapsilosis ATCC 22019 CCM 8260 at highest concentration measured after 24 to 48 hrs by alamar blue dye based broth microdilution assay; format: functional, organism-based
[30] = test system: Candida tropicalis; assay: Antifungal activity against Candida tropicalis ATCC 750 CCM 8264 at highest concentration measured after 24 to 48 hrs by alamar blue dye based broth microdilution assay; format: functional, organism-based
[31] = test system: Aspergillus fumigatus; assay: Antifungal activity against Aspergillus fumigatus ATCC 204305 at highest concentration measured after 24 to 48 hrs by alamar blue dye based broth microdilution assay; format: functional, organism-based
[32] = test system: Aspergillus flavus; assay: Antifungal activity against Aspergillus flavus CCM 8363 at highest concentration measured after 24 to 48 hrs by alamar blue dye based broth microdilution assay; format: functional, organism-based
[33] = test system: Lichtheimia corymbifera; assay: Antifungal activity against Lichtheimia corymbifera CCM 8077 at highest concentration measured after 24 to 48 hrs by alamar blue dye based broth microdilution assay; format: functional, organism-based
[34] = test system: Trichophyton interdigitale; assay: Antifungal activity against Trichophyton interdigitale ATCC 9533 CCM 8377 at highest concentration measured after 72 to 120 hrs by alamar blue dye based broth microdilution assay; format: functional

SMILES | Activity [1] | Activity [2] | MIC99 [3] [µM] | MIC99 [4] [µM] | MIC99 [5] [µM] | MIC99 [6] [µM] | MIC99 [7] [µM] | MIC99 [8] [µM] | MIC99 [9] [µM] | MIC99 [10] [µM] | MIC99 [11] [µM] | MIC99 [12] [µM] | MIC99 [13] [µM] | MIC99 [14] [µM] | IC50 [15] [µM] | viability at 48 h, 30 µM [16] [%] | IC50 [17] [µM] | viability at 48 h, 30 µM [18] [%] | further results
Nc1ccc2cc3ccccc3cc2c1 [2-AMINOANTHRACENE] | Toxic | Toxic |  |  |  |  |  |  |  |  |  |  |  |  |  |  |  |  | 
O=[N+]([O-])c1cc(-c2nnc(SCc3ccc(Cl)c(Cl)c3)n2Cc2ccccc2)cc(C(F)(F)F)c1 | Non-Toxic | Non-Toxic | 2 (≈ 1.08 µg/mL) | 2 (≈ 1.08 µg/mL) | 250 (≈ 135 µg/mL) | 250 (≈ 135 µg/mL) | 4 (≈ 2.16 µg/mL) | 4 (≈ 2.16 µg/mL) | 4 (≈ 2.16 µg/mL) | 4 (≈ 2.16 µg/mL) | 4 (≈ 2.16 µg/mL) | 8 (≈ 4.31 µg/mL) | 2 (≈ 1.08 µg/mL) | 2 (≈ 1.08 µg/mL) | > 30 | 104 | > 30 | 80 | 
CCCCCCCCSc1nnc(-c2cc([N+](=O)[O-])cc([N+](=O)[O-])c2)n1Cc1ccccc1 |  |  | 0.06 (≈ 0.0282 µg/mL) | 0.125 (≈ 0.0587 µg/mL) | 250 (≈ 117 µg/mL) | 250 (≈ 117 µg/mL) | 0.06 (≈ 0.0282 µg/mL) | 0.06 (≈ 0.0282 µg/mL) | 0.125 (≈ 0.0587 µg/mL) | 0.06 (≈ 0.0282 µg/mL) | 0.06 (≈ 0.0282 µg/mL) | 0.125 (≈ 0.0587 µg/mL) | 0.125 (≈ 0.0587 µg/mL) | 0.25 (≈ 0.117 µg/mL) | > 30 | 99 | > 30 | 131 | Activity [19]: inactive; Activity [20]: inactive; Activity [21]: inactive; Activity [22]: inactive; Activity [23]: inactive; Activity [24]: inactive; Activity [25]: inactive; Activity [26]: inactive; Activity [27]: inactive; Activity [28]: inactive; Activity [29]: inactive; Activity [30]: inactive; Activity [31]: inactive; Activity [32]: inactive; Activity [33]: inactive; Activity [34]: inactive
